From ChEMBL document CHEMBL4270573, “Novel nicotinoyl pyrazoline derivates bearing N-methyl indole moiety as antitumor agents: Design, synthesis and evaluation” (Eur J Med Chem, 2018)
Calls of active or inactive are those of the source. The calls are words filed in the database; no cut-off is given here.

Columns and labels:
Mus musculus [1] = assay: Hepatotoxicity in nude mouse xenografted with human HeLa cells assessed as edema in liver at 10 to 20 mg/kg, ip after 14 days by hematoxylin and eosin staining based microscopic analysis; format: toxicity, organism-based; details: in vivo, 336 h
Outline: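 HeLa xenograft nude mice with tumours near 100 mm³, randomised to four groups of 28 mice in total. Dosing was intraperitoneal: vehicle, CA-4 10 mg/kg, or test compound at 10 or 20 mg/kg, continued for 14 days. Heart, liver, kidney and spleen were then H&E-stained and examined for inflammatory infiltration, edema, necrosis and cell morphology.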

[2] = Inhibition of porcine brain tubulin polymerization measured over 30 mins; design: species or system Sus scrofa
HepG2 [3] = assay: Cell cycle arrest in human HepG2 cells assessed as accumulation at G2/M phase after 6 to 24 hrs by propidium iodide staining based flow cytometric analysis; format: functional
Outline: (§1)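 HepG2 and HeLa cells were exposed to 0, 0.020, 0.040, 0.060, 0.080 or 0.10 µM for 6, 12 or 24 h. DNA content was stained with propidium iodide and analysed by flow cytometry to give the percentage of cells in G0/G1, S and G2/M phases; sub-G1 cells were also recorded.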

HeLa [4] = assay: Cell cycle arrest in human HeLa cells assessed as accumulation at G0/G1 phase at 0.060 uM after 24 hrs by propidium iodide staining based flow cytometric analysis (reference value: 66.26%); format: functional; outline: as §1
HeLa [5] = assay: Cell cycle arrest in human HeLa cells assessed as accumulation at S phase at 0.060 uM after 24 hrs by propidium iodide staining based flow cytometric analysis (reference value: 17.46%); format: functional; outline: as §1
HeLa [6] = assay: Cell cycle arrest in human HeLa cells assessed as accumulation at G2/M phase at 0.060 uM after 24 hrs by propidium iodide staining based flow cytometric analysis (reference value: 17.72%); format: functional; outline: as §1
HepG2 [7] = assay: Cell cycle arrest in human HepG2 cells assessed as accumulation at G2/M phase at 0.020 uM after 24 hrs by propidium iodide staining based flow cytometric analysis (reference value: 20.17%); format: functional; outline: as §1
HepG2 [8] = assay: Cell cycle arrest in human HepG2 cells assessed as accumulation at G2/M phase at 0.040 uM after 24 hrs by propidium iodide staining based flow cytometric analysis (reference value: 20.17%); format: functional; outline: as §1
HepG2 [9] = assay: Cell cycle arrest in human HepG2 cells assessed as accumulation at S phase at 0.060 uM after 24 hrs by propidium iodide staining based flow cytometric analysis (reference value: 20.40%); format: functional; outline: as §1
HeLa [10] = assay: Induction of apoptosis in human HeLa cells assessed as necrotic cells at 0.020 uM after 24 hrs by Annexin V-FITC/propidium iodide staining based flow cytometric analysis (reference value: 0.242%); format: functional
Outline: (§2)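 HepG2 and HeLa cells were exposed to 0, 0.02, 0.040, 0.060, 0.080 and 0.10 µM for 6, 12 and 24 h. Cells were double-stained with Annexin V-FITC/PI and read by flow cytometry. Apoptotic rate was the percentage of FITC-positive cells, counting early plus late apoptotic.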

HeLa [11] = assay: Induction of apoptosis in human HeLa cells assessed as early apoptotic cells at 0.040 uM after 24 hrs by Annexin V-FITC/propidium iodide staining based flow cytometric analysis (reference value: 6.17%); format: functional; outline: as §2
HeLa [12] = assay: Induction of apoptosis in human HeLa cells assessed as necrotic cells at 0.040 uM after 24 hrs by Annexin V-FITC/propidium iodide staining based flow cytometric analysis (reference value: 0.242%); format: functional; outline: as §2
HeLa [13] = assay: Induction of apoptosis in human HeLa cells assessed as late apoptotic cells at 0.060 uM after 24 hrs by Annexin V-FITC/propidium iodide staining based flow cytometric analysis (reference value: 4.98%); format: functional; outline: as §2
HepG2 [14] = assay: Induction of apoptosis in human HepG2 cells assessed as viable cells at 0.020 uM after 24 hrs by Annexin V-FITC/propidium iodide staining based flow cytometric analysis (reference value: 94.5%); format: functional; details: HepG2, 24 h, read-out: Activity; outline: as §2
HepG2 [15] = assay: Induction of apoptosis in human HepG2 cells assessed as early apoptotic cells at 0.080 uM after 24 hrs by Annexin V-FITC/propidium iodide staining based flow cytometric analysis (reference value: 2.31%); format: functional; outline: as §2
HepG2 [16] = assay: Induction of apoptosis in human HepG2 cells assessed as viable cells at 0.080 uM after 24 hrs by Annexin V-FITC/propidium iodide staining based flow cytometric analysis (reference value: 94.5%); format: functional; details: HepG2, 24 h, read-out: Activity; outline: as §2
HepG2 [17] = assay: Induction of apoptosis in human HepG2 cells assessed as late apoptotic cells at 0.10 uM after 24 hrs by Annexin V-FITC/propidium iodide staining based flow cytometric analysis (reference value: 2.93%); format: functional; outline: as §2
Mus musculus [18] = assay: Toxicity in nude mouse xenografted with human HeLa cells assessed as body weight loss at 10 to 20 mg/kg, ip after 14 days; format: organism-based; details: in vivo, 336 h
Mus musculus [19] = assay: Toxicity in nude mouse xenografted with human HeLa cells assessed as change in mouse liver weight at 10 to 20 mg/kg, ip after 14 days; format: organism-based; details: in vivo, 336 h
Bos taurus = species on record: Bos taurus; assay: Inhibition of colchicine binding to calf brain tubulin preincubated for 1 hr followed by colchicine addition measured after 1 hr by UPLC-MS/MS analysis
HeLa [20] = assay: Cell cycle arrest in human HeLa cells assessed as accumulation at G2/M phase at 0.080 uM after 12 hrs by propidium iodide staining based flow cytometric analysis relative to control; format: functional; outline: as §1
[21] = Selectivity index, ratio of CC50 for HEK293T cells to GI50 for human A549 cells; format: toxicity; details: HEK293T cells and A549 cells, read-out: Selectivity Index
Outline: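 Ratio CC50/GI50: CC50 is the concentration reducing non-tumour 293T cell proliferation by 50%; GI50 is the concentration reducing cancer cell proliferation by 50%.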

Tubulin (Homo sapiens) = Tubulin (Homo sapiens) (UniProt P68371+Q9H4B7+P0DPH7+P68366+Q13509+Q71U36+P04350+Q3ZCM7+P07437+P68363+Q9BQE3+Q6PEY2+Q13885+Q9BVA1+Q9BUF5); assay: Inhibition of tubulin polymerization in human HepG2 cells assessed as mitotic catastrophe formation at 0.04 to 0.1 uM after 12 hrs by DAPI staining based immunofluorescence confocal laser scanning microscopic analysis; format: cell-based
HeLa [22] = assay: Antitumor activity against human HeLa cells xenografted in nude mouse assessed as necrosis of tumor cells at 10 to 20 mg/kg, ip after 14 days by hematoxylin and eosin staining based microscopic analysis; format: functional, organism-based
Outline: (§3)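 Excised tumours and heart, liver, kidney and spleen were H&E-stained and examined microscopically. Tumour scoring covered cell arrangement and necrosis. Organ scoring covered inflammatory infiltration, edema, necrosis and cell morphology.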

Mus musculus [23] = assay: Cardiotoxicity in nude mouse xenografted with human HeLa cells assessed as cellular inflammatory infiltration in heart at 10 to 20 mg/kg, ip after 14 days by hematoxylin and eosin staining based microscopic analysis; format: toxicity, organism-based; details: in vivo, 336 h; outline: as §3
Mus musculus [24] = assay: Toxicity in nude mouse xenografted with human HeLa cells assessed as cellular inflammatory infiltration in spleen at 10 to 20 mg/kg, ip after 14 days by hematoxylin and eosin staining based microscopic analysis; format: organism-based; details: in vivo, 336 h
Mus musculus [25] = assay: Nephrotoxicity in nude mouse xenografted with human HeLa cells assessed as morphological changes in kidney cells at 10 to 20 mg/kg, ip after 14 days by hematoxylin and eosin staining based microscopic analysis; format: toxicity, organism-based; details: in vivo, 336 h

IC50 [2]: 1.6 µM | inhibition (Bos taurus): Active | inhibition (Tubulin (Homo sapiens)): Active
SMILES: COc1cccc(C2=NN(C(=O)c3ccc(C)nc3)C(c3cn(C)c4ccc(OC)cc34)C2)c1 (configuration not stated)
Activity (Mus musculus [1]): Non-Toxic | Activity (HepG2 [3]): Dose-dependent effect | Activity (HeLa [4]): 8.57% | Activity (HeLa [5]): 16.47% | Activity (HeLa [6]): 65.43% | Activity (HepG2 [7]): 24.3% | Activity (HepG2 [8]): 30.26% | Activity (HepG2 [9]): 22.17% | Activity (HeLa [10]): 0.12% | Activity (HeLa [11]): 11% | Activity (HeLa [12]): 0.512% | Activity (HeLa [13]): 6.49% | viability at 0.02 µM (HepG2 [14]): 92.9% | Activity (HepG2 [15]): 9.61% | viability at 0.08 µM (HepG2 [16]): 81.4% | Activity (HepG2 [17]): 8.33% | Activity (Mus musculus [18]): Non-Toxic | Activity (Mus musculus [19]): Non-Toxic | Activity (HeLa [20]): 66.08% | selectivity ratio [21]: 3 to 10 | Activity (HeLa [22]): Active | Activity (Mus musculus [23]): Non-Toxic | Activity (Mus musculus [24]): Non-Toxic | Activity (Mus musculus [25]): Non-Toxic
